According to paper PMC8001668 (International Journal of Nanomedicine, 2021):

Columns and labels:
Plasma pharmacokinetics = type: in vivo; conditions: SD rats plasma, intraperitoneal, free group received DAS + ROZ
Outline: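 Female SD rats (5 per group) got an intraperitoneal dose of either the free two-drug combination or the micelle formulation, at 5 mg/kg of the kinase inhibitor. Blood (0.3 mL) was taken from 0 min to 24 h and spun at 4000 rpm for 10 min. Plasma (100 µL) was mixed with methanol (300 µL) plus diclofenac sodium internal standard, spun, and analysed by HPLC. Parameters were derived from the concentration–time data.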

MDA-MB-231 cells [1] = experiment: In vitro cytotoxicity, MTT assay; type: cell-based, Human; conditions: for IC50: Homo sapiens
MCF-7 cells [2] = experiment: In vitro cytotoxicity, MTT assay; type: cell-based, Human; conditions: for IC50: Homo sapiens
MDA-MB-231 cells [3] = experiment: Transwell migration experiment; type: cell-based, Human; conditions: 24 h treatment
MCF-7 cells [4] = experiment: Transwell migration experiment; type: cell-based, Human; conditions: 24 h treatment

AUC0-∞ of DAS (Plasma pharmacokinetics; DAS 5 mg/kg)	AUC0–24 of DAS (Plasma pharmacokinetics; DAS 5 mg/kg)	SMILES	IC50 (MDA-MB-231 cells [1]; MDA-MB-231, 24 h)	IC50 (MDA-MB-231 cells [1]; MDA-MB-231, 48 h)	IC50 (MCF-7 cells [2]; MCF7, 24 h)	IC50 (MCF-7 cells [2]; MCF7, 48 h)	number of cells penetrating the membrane (migration) (MDA-MB-231 cells [3])	AUC0–24 of ROZ (Plasma pharmacokinetics; DAS dose 5 mg/kg)	AUC0–∞ of ROZ (Plasma pharmacokinetics; DAS dose 5 mg/kg)	number of cells penetrating the membrane (migration) (MCF-7 cells [4])	cell survival rate (MDA-MB-231 cells [1]; MDA-MB-231 cells, 24 h incubation)	cell survival rate (MCF-7 cells [2]; MCF-7 cells, 24 h incubation)
2380 ± 1120 ng·h/mL	2260 ± 930 ng·h/mL	Cc1nc(Nc2ncc(C(=O)Nc3c(C)cccc3Cl)s2)cc(N2CCN(CCO)CC2)n1 [DAS, Dasatinib]	73.6 ± 3.8 µM	64.7 ± 2.63 µM	52 ± 6.83 µM	31.2 ± 2.8 µM	–	–	–	–	–	–
–	–	CN(CCOc1ccc(CC2SC(=O)NC2=O)cc1)c1ccccn1 (centres unmarked) [ROZ, rosiglitazone]	–	259 ± 27.5 µM	–	102 ± 6.2 µM	significantly reduced	41060 ± 10850 ng·h/mL	41340 ± 10680 ng·h/mL	significantly reduced	higher than 90%	higher than 90%
